Active and inactive are the calls of the source. The rule behind the calls is not given here.
Key:
[1] = system: NFS-60; assay: Antitumor activity in mouse M-NFS-60 cells allografted in po dosed CD-1 nude mouse assessed as inhibition of tumor cell growth in peritoneal cavity compound starting 1 hr before challenge twice a day for 4 days measured after 4 days; type: functional, organism-based
How it was run: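 CD-1 nude female mice (22-26 g); 1 × 10^7 M-NFS-60 cells in PBS injected i.p. Oral dosing b.i.d. at 20 and 80 mg/kg as a suspension in 0.5% hydroxypropylmethylcellulose/0.1% Tween 80 (0.2 ml per mouse), starting 1 h before cell injection. Peritoneal cells recovered by cold PBS-heparin lavage on day 4 and counted by hemocytometer after crystal violet dilution. Mean ± SEM; Dunnett's test.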

[2] = system: Peritoneal macrophage cell; assay: Effect on LPS-induced IL-6 production in mouse intraperitoneal macrophages pretreated with CSF-1 at 0.03906 to 20 uM compound incubated for 30 mins before LPS stimulation measured after 20 hrs by ELISA; type: functional, cell-based
[3] = target: [Pyruvate dehydrogenase (acetyl-transferring)] kinase isozyme 4, mitochondrial (Homo sapiens, UniProt Q16654); assay: Inhibition of human His-tagged PDHK4 using biotin-YHGHSMSDPGVSYRRR-amide as substrate after 20 mins by scintillation proximity assay
[Pyruvate dehydrogenase (acetyl-transferring)] kinase isozyme 4, mitochondrial, sequence (Q16654 whole entry, the tested form may be a part): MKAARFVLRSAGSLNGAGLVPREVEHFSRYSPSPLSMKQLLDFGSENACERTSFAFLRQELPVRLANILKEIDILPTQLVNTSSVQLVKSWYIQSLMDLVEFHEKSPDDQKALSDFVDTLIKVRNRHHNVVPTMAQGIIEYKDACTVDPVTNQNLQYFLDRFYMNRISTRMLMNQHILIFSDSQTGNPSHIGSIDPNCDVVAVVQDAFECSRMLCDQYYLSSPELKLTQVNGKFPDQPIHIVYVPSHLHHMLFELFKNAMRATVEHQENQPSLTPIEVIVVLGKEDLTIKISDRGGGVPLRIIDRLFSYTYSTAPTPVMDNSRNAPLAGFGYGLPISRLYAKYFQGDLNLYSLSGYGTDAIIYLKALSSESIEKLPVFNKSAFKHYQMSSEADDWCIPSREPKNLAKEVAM
How it was run: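 Catalytic domains of the human kinases were expressed, isolated and assayed with ATP and the appropriate substrate. Compound was tested as a 10- to 12-point dose-response up to a maximal 20 μM.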

[4] = system: Mus musculus; assay: Inhibition of LPS-stimulated IL-6 production in mouse at 40 mg/kg, po administered 4.5 hr before LPS challenge measured […] after LPS challenge; type: functional
[5] = Cmax in mouse at 80 mg/kg, po; type: ADME, organism-based; set-up: dose 80 mg/kg, route oral; conditions: in vivo
How it was run: (§1)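 Female mice given single oral doses (20 or 80 mg/kg) in 0.5% HPMC/0.1% Tween 80. Three mice killed with CO2 per time point; plasma extracted with isopropyl alcohol/acetonitrile, then vortexed, sonicated and centrifuged. Quantified by LC/MS (APCI positive mode, multiple-reaction monitoring) against a standard curve prepared in plasma.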

[6] = system: NCI-N87; assay: Growth inhibition of serum-stimulated human NCI-N87 cells after 3 days by spectrophotometry; type: functional, cell-based; conditions: NCI-N87, 72 h
How it was run: (§2)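 Cells cultured so that added serum or growth factor gave linear growth. Compound tested as a 10- to 12-point dose-response with a top concentration of 20 μM.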

[7] = system: PBMC; assay: Effect on LPS-induced PGE2 production in human PBMC at 0.03906 to 20 uM preincubated for 30 mins before LPS stimulation measured after 20 hrs by ELISA; type: functional, cell-based
[8] = system: Mus musculus; assay: Increase in LPS-stimulated IL-6 production in mouse at 40 mg/kg, po administered 4.5 hr before LPS challenge measured […] after LPS challenge
[9] = system: Osteoclast; assay: Inhibition of human osteoclast attachment to plastic surface assessed cells per cm2 of plastic at 10 uM after 3 days by immunocytochemistry (reference value: 9723 +/- 1380 cells/cm2 of plastic); type: functional
How it was run: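 Human PBMCs from a healthy volunteer (5 × 10^5 cells in MEM/10% FCS) were seeded on plastic coverslips with RANKL and CSF-1 (30 ng/ml each) for 10 days, with medium changed every 3 days. Compound was added on day 10 (0.1% DMSO final). On day 13, total cells on the coverslips were counted by immunocytochemistry. Data are mean ± SEM.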

[10] = (§3) Cmax in mouse at 20 mg/kg, po; type: ADME, organism-based; set-up: dose 20 mg/kg, route oral; conditions: in vivo; how it was run: as §1
[11] = system: Mus musculus; assay: Toxicity in mouse M-NFS-60 cells allografted CD-1 nude mouse assessed as effect on body weight at 20 to 80 mg/kg, po BID starting 1 hr before challenge for 4 days; type: organism-based; set-up: dose 20-80 mg/kg, route oral; conditions: in vivo
How it was run: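 Female CD-1 nude mice (22-26 g) received 1 × 10^7 M-NFS-60 cells in PBS i.p. Oral dosing b.i.d. in 0.5% HPMC/0.1% Tween 80 began 1 h before cell injection. Body weight was taken at kill on day 4.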

[12] = system: Mus musculus; assay: Inhibition of thioglycolate-induced macrophage influx into peritoneal cavity in mouse at 20 mg/kg, po BID starting 1 hr before thioglycolate challenge for 4 days; type: functional
How it was run: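 Female C3H/HEN mice (22-26 g) were dosed orally with compound suspended in 0.5% hydroxypropylmethylcellulose/0.1% Tween 80 (0.2 ml per mouse). Thioglycolate (1.5 ml) was injected i.p. on day 0. On day 4, the peritoneum was lavaged with 5 ml cold PBS containing 40 units/ml heparin, and cells were counted by hemocytometer in 0.1% crystal violet. Data are mean ± SEM; Dunnett's test.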

[13] = system: Monocyte; assay: Effect on LPS-induced TNF production in human monocytes at 0.03906 to 20 uM preincubated for 30 mins before LPS stimulation measured after 20 hrs by ELISA; type: functional, cell-based
[14] = system: Peritoneal macrophage cell; assay: Effect on LPS-induced TNF production in mouse intraperitoneal macrophages pretreated with CSF-1 at 0.03906 to 20 uM compound incubated for 30 mins before LPS stimulation measured after 20 hrs by ELISA; type: functional, cell-based
[15] = system: Osteoclast; assay: Inhibition of human osteoclast degradation of bone assessed as bone slice resorbed at 3 uM after 3 days by immunocytochemistry (reference value: 26.6 +/- 4.7 %); type: functional; conditions: 72 h
[16] = system: HUVEC; assay: Growth inhibition of bFGF-stimulated HUVEC after 3 days by spectrophotometry; type: cell-based; conditions: Homo sapiens, 72 h; how it was run: as §2
[17] = system: HUVEC; assay: Growth inhibition of VEGF-stimulated HUVEC after 3 days by spectrophotometry; type: cell-based; conditions: Homo sapiens, 72 h; how it was run: as §2
[18] = system: Monocyte; assay: Inhibition of LPS-stimulated growth of freshly isolated human monocytes at 1 uM preincubated for 30 mins before inducer addition measured after 5 days by WST-1 method; type: functional; conditions: read-out: GI
[19] = Growth inhibition of serum-stimulated human MDA231 cells after 3 days by spectrophotometry; type: functional, cell-based; conditions: MDA-MB-231, 72 h; how it was run: as §2
[20] = as §3; type: ADME, organism-based; set-up: dose 20 mg/kg, route oral; conditions: in vivo; how it was run: as §1; remark: listed apart in the source
[21] = system: Monocyte; assay: Effect on LPS-induced PGE2 production in human monocytes at 0.03906 to 20 uM preincubated for 30 mins before LPS stimulation measured after 20 hrs by ELISA; type: functional, cell-based
[22] = system: Macrophage; assay: Effect on LPS-induced PGE2 production in CSF-1-stimulated human macrophages at 0.03906 to 20 uM preincubated for 30 mins before LPS stimulation measured after 20 hrs by ELISA; type: functional, cell-based
[23] = Protein binding in cell-culture media with human plasma at 3 uM; type: ADME, cell-free; conditions: read-out: PB (converted)
How it was run: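 Compound at 3 μM was added to triplicate samples and incubated 1 h at 37°C. Samples were centrifuged through a 30,000-MW filter (1,500 × g, 15 min, 4°C). Percent bound was calculated from compound concentrations in the filtrate and retentate.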

[24] = Inhibition of human GST-tagged PKA using biotin-(6-amino caproic acid)-LRRASLGKKK-amide as substrate after 70 mins by scintillation proximity assay
How it was run: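 Catalytic domains of human kinases expressed, isolated and assayed with ATP and the appropriate peptide substrate. Compound tested as a 10- to 12-point dose-response with a top concentration of 20 μM.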

[25] = system: A549; assay: Growth inhibition of serum-stimulated human A549 cells after 3 days by spectrophotometry; type: functional, cell-based; conditions: A549, 72 h; how it was run: as §2
[26] = system: Osteoclast; assay: Inhibition of human osteoclast degradation of bone assessed as reduction in actin ring formation per cm2 of bone at 10 uM […] by immunocytochemistry (reference value: 1546 +/- 232 /cm2 of bone)

COc1ccc(COc2ccc(Cc3cnc(N)nc3N)cc2OC)cc1 [GW632580X]
growth inhibition (GI) [1]: Dose-dependent effect
Activity [2]: inactive
IC50 [3]: > 28 µM
inhibition in vivo at 40 mg/kg [4]: -28%
Cmax [5]: 5.6 µM
IC50 [6]: > 30 µM
Activity [7]: inactive
Activity [8]: Active
Activity [9]: 2728 /cm2
Cmax [10]: 1400 nM
Activity [11]: Non-toxic
inhibition in vivo at 20 mg/kg [12]: 17%
Activity [13]: inactive
Activity [14]: inactive
bone resorption (%) at 3 µM [15]: 1.5%
IC50 [16]: > 10 µM
IC50 [17]: 12 µM
inhibition of growth at 1 µM [18]: 50%
IC50 [19]: > 30 µM
Cmax [20]: 50 nM
Activity [21]: inactive
Activity [22]: inactive
fraction unbound at 3 µM [23]: 0.02
IC50 [24]: > 10 µM
IC50 [25]: > 30 µM
Activity [26]: 0 /cm2
